Common to all, as to assay type: cell-based
In assay [1] the target is Mitogen-activated protein kinase kinase kinase kinase 4 (Homo sapiens, UniProt O95819). In words: Inhibition of ZC1/HGK Lys2 labeling site in human A-375 cells at 0.05 uM by KiNativ Profiling analysis relative to control.
The target in assay [2] is T1, Serine/threonine-protein kinase LATS2 (Homo sapiens) (UniProt Q9NRM7).
T1 sequence (whole entry): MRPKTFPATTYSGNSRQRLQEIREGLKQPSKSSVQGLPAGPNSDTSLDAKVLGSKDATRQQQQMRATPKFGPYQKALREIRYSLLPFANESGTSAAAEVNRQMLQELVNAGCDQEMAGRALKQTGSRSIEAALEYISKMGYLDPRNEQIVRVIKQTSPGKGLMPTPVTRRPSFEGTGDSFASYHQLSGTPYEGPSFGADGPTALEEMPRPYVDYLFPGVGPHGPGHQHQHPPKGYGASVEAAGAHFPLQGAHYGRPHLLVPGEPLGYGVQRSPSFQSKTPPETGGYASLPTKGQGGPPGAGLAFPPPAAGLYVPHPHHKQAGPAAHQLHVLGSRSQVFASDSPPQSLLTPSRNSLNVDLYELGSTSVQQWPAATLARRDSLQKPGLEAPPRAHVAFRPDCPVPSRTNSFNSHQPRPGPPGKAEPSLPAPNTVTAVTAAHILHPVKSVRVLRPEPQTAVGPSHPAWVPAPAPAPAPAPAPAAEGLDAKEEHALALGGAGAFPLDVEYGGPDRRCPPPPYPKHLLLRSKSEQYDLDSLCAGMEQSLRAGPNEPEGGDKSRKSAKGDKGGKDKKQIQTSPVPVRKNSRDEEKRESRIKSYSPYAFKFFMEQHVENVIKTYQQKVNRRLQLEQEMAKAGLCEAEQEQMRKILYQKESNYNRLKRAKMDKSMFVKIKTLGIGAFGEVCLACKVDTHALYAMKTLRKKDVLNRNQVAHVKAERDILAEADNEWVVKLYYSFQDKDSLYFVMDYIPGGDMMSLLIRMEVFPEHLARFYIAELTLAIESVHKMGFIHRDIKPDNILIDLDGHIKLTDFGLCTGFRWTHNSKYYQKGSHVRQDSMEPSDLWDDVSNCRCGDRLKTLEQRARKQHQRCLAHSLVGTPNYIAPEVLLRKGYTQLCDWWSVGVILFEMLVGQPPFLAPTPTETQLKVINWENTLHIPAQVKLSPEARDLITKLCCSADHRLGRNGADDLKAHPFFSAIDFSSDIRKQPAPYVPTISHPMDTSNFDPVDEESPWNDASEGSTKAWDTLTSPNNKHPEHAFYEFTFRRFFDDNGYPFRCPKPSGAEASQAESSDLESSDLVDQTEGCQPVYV
The assay is described as follows: Inhibition of LATS2 Lys2 labeling site in human A-375 cells at 0.05 uM by KiNativ Profiling analysis relative to control.

In assay [3] the target is Cyclin-dependent kinase 18 (Homo sapiens) (UniProt Q07002). In words: Inhibition of PCTAIRE3 Lys1 labeling site harbouringSKLTENLVALKEIR in human A-375 cells at 5 uM by KiNativ Profiling analysis relative to control. The method in brief: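 Live A375 melanoma cells were treated with compound at 5 or 0.5 μM, then lysed. Lysates were labeled with a lysine-reactive ATP or ADP-biotin probe. Read-out was the compound's protection of kinase labeling sites from probe labeling (KiNativ).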
Sequence of Cyclin-dependent kinase 18 (Homo sapiens) (Q07002 whole entry): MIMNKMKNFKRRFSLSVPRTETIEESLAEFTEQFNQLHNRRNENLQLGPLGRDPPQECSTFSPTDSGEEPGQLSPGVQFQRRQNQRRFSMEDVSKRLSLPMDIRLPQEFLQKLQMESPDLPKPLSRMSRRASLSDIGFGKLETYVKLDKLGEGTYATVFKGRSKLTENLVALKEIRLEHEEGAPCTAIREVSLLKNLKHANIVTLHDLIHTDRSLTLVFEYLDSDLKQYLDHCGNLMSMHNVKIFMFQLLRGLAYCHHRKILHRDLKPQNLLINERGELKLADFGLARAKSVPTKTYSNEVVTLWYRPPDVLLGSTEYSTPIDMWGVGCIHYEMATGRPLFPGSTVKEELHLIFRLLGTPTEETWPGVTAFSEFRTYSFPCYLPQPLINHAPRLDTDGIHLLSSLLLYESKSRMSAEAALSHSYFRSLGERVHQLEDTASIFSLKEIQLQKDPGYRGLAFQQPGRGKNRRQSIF

The target of assay [4] is Tyrosine-protein kinase Fer (Homo sapiens, UniProt P16591). In words: Inhibition of FER Lys1 labeling site in human A-375 cells at 5 uM by KiNativ Profiling analysis relative to control.
Sequence of Tyrosine-protein kinase Fer (P16591 whole entry, looked up): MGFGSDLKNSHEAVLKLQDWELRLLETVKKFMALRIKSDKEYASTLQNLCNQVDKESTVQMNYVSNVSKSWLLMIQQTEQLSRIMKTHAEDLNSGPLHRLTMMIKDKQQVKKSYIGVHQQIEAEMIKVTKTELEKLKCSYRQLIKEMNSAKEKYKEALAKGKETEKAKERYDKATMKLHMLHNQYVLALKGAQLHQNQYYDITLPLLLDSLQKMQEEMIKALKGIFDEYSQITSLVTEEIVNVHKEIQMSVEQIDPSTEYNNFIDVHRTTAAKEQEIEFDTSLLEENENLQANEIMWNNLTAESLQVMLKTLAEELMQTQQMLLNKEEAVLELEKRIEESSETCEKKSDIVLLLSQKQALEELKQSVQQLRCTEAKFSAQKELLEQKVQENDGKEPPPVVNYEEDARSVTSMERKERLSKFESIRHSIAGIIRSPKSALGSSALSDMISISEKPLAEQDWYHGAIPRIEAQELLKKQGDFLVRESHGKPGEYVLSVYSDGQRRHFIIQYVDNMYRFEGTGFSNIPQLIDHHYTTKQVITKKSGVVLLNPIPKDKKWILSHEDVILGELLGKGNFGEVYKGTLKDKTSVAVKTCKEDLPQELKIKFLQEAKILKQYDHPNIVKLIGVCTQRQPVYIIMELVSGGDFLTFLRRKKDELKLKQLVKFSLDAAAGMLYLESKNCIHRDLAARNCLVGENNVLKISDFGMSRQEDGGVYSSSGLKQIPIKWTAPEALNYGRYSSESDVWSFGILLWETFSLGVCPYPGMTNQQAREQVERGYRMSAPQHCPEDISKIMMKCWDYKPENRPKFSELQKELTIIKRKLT
The target in assay [5] is Serine/threonine-protein kinase PLK1 (Homo sapiens) (UniProt P53350). In words: Inhibition of PLK1 Lys1 labeling site in human A-375 cells at 0.5 uM by KiNativ Profiling analysis relative to control.
Sequence of Serine/threonine-protein kinase PLK1 (Homo sapiens) (P53350 whole entry): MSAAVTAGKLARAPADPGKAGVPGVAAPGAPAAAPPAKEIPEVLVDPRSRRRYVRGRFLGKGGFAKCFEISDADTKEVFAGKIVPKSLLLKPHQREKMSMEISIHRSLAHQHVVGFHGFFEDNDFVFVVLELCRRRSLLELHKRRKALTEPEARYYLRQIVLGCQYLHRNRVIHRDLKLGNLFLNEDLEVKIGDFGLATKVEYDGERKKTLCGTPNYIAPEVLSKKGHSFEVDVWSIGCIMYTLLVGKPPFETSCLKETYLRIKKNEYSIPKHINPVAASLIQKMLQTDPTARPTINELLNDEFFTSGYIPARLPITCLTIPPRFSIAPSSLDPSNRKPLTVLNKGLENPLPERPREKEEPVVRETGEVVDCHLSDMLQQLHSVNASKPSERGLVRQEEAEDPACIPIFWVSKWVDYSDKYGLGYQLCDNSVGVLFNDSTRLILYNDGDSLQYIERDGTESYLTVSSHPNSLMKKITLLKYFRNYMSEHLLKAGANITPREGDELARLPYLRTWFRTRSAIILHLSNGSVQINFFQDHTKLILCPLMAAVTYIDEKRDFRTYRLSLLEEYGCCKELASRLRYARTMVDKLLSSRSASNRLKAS
Assay [6] deals with T2, Serine/threonine-protein kinase Nek9 (Homo sapiens) (UniProt Q8TD19).
T2 sequence (whole entry): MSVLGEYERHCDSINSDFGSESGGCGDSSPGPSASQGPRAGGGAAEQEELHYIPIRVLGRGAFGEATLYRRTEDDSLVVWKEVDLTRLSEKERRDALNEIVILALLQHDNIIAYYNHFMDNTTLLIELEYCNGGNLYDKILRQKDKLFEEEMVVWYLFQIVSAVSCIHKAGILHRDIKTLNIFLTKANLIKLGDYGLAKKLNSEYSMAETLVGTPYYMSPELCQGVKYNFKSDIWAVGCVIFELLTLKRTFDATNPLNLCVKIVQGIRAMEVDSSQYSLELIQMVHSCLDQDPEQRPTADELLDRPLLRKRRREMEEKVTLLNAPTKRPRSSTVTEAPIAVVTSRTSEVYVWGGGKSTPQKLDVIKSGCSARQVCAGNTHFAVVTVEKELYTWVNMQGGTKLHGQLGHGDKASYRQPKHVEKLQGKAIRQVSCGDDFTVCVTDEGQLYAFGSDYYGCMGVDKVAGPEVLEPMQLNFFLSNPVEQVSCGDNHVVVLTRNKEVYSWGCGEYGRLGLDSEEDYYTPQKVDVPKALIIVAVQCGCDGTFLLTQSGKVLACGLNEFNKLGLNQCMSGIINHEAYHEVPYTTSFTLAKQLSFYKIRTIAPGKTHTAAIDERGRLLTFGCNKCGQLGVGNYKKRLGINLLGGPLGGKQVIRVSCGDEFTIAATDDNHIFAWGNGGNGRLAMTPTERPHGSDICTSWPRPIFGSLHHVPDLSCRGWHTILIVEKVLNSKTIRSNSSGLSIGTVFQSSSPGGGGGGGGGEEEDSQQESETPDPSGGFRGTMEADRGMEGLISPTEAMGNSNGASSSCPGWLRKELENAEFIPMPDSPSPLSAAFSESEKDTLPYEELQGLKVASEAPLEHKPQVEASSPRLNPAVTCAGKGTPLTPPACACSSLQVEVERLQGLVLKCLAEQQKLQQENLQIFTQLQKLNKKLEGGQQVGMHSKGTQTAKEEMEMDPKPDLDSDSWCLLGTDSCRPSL
The assay is described as follows: Inhibition of NEK9 Lys1 labeling site harbouring TEDDSLVVWKEVDLTR in human A-375 cells at 0.05 uM by KiNativ Profiling analysis relative to control.

Assay [7] concerns the target T3, Aurora kinase C (Homo sapiens) (UniProt Q9UQB9).
T3 sequence (whole entry): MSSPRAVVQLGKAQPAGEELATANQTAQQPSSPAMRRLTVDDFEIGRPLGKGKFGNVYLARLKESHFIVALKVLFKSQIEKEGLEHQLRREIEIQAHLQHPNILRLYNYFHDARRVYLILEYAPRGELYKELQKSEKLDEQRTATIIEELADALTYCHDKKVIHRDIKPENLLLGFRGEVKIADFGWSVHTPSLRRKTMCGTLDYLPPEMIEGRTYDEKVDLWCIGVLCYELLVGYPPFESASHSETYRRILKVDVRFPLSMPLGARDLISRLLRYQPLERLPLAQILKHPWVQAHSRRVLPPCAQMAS
In words: Inhibition of AurC ATP Loop labeling site in human A-375 cells at 0.05 uM by KiNativ Profiling analysis relative to control.

Sequence of Mitogen-activated protein kinase kinase kinase kinase 4 (O95819 2-1239 limits assumed): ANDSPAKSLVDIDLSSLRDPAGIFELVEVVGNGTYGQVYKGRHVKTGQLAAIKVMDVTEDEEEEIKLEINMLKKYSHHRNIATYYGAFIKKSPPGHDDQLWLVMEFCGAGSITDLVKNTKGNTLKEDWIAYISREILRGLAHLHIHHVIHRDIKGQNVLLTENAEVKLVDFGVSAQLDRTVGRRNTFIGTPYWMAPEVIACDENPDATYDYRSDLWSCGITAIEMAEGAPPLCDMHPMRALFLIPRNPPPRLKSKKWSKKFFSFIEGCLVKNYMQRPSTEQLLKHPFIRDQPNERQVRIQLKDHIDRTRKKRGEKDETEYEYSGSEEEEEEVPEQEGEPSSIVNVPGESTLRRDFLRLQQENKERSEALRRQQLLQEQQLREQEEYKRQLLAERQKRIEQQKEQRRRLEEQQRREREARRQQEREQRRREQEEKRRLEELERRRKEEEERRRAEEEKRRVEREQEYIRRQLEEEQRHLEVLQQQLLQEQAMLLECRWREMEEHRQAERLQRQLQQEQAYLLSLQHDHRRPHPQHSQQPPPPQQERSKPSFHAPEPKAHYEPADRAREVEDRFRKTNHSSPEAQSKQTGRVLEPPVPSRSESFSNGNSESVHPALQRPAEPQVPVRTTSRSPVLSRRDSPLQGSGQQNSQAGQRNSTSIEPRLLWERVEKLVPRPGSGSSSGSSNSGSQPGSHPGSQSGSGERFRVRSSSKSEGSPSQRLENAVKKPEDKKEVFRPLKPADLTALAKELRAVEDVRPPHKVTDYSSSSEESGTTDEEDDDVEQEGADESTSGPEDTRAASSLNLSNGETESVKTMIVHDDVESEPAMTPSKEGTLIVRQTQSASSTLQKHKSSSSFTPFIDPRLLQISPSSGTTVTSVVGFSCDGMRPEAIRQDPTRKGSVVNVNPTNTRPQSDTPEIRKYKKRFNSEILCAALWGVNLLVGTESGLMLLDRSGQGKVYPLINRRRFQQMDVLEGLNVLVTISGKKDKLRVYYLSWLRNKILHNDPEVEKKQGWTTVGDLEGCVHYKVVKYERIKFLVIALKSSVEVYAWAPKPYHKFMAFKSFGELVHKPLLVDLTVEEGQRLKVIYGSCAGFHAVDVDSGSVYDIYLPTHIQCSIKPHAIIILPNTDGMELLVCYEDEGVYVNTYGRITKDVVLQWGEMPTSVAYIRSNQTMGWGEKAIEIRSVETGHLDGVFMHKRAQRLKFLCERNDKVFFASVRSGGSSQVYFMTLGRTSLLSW

With `CCN1CCN(Cc2ccc(NC(=O)c3ccc(C)c(/C=C/c4cnc5[nH]ccc5c4OC)c3)cc2C(F)(F)F)CC1`, the inhibition in assay [1] is 19.5%; in assay [2] it was -3.3%; in assay [3], 24.3%; in assay [4] it was 80.3%; in assay [5], -5.2%; in assay [6] it was -2.6%. Further, in assay [7], the inhibition came to 14.1%.

Take `CCN1CCN(Cc2ccc(NC(=O)c3ccc(C)c(Oc4ccnc5[nH]ccc45)c3)cc2C(F)(F)F)CC1`: the inhibition in assay [1] is 32.6%; in assay [2], 14.3%; in assay [3], 73.3%; in assay [4], 98.1%; in assay [5] it was -3.8%; in assay [6], 18.9%. Further, the inhibition in assay [7] is 32.5%.

By inhibition is commonly meant the change of the read-out against control, counted positive when it falls.

The record behind these values is ChEMBL document CHEMBL5696442, “Discovery of type II inhibitors of TGFβ-activated kinase 1 (TAK1) and mitogen-activated protein kinase kinase kinase kinase 2 (MAP4K2)” (J Med Chem, 2015).
